The list is not random: actives were taken first. Their share in the collection is about 2%.
PLCg1 inh = PLC-gamma1 enzyme inhibitors, primary screen, biochemical, fluorescence, purified enzyme | inhibition, % at 12.2 µM | fluorogenic substrate | 370,000 compounds, 0.84% hits | 1-phosphatidylinositol 4,5-bisphosphate phosphodiesterase gamma-1 (Homo sapiens), P19174 | AID 720700, 2013; in the data active means inhibition above about 9.5%
IMP-1 inhibitor = IMP-1 metallo-beta-lactamase inhibitors, primary screen, biochemical, epi-absorbance readout, Pseudomonas aeruginosa enzyme. AID 1556, 2009. 290,000 compounds, 0.45% hits. inhibition, % at 5.6 µM. purified IMP-1, nitrocefin hydrolysis, epi-absorbance fluorescence. metallo-beta-lactamase IMP-1 (Pseudomonas aeruginosa);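 active means inhibition above the mean plus 3 SD of all compounds in the same screening run, cut at about 4.5% in these data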;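 further: 0% = IMP-1 with DMSO and 100% = DMSO wells lacking enzyme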
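Assay system: purified recombinant IMP-1 beta-lactamase. Input: IMP-1 0.2 nM before substrate addition. Buffer or medium: Zinc- and detergent-supplemented HEPES buffer, pH 7.1. Schedule: 25 °C, 15 min preincubation, 25 min reaction. Signal: Epi-absorbance fluorescence, 480 nm excitation, 530 nm emission. Evaluation: percent inhibition from optical density relative to buffer-blank wells.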
PLCb3 inh = human PLC-beta3 inhibitors, primary screen, biochemical, fluorescence. Purified PLC-beta3, fluorogenic substrate. 370,000 compounds, 0.18% hits. inhibition, % at 12.2 µM. 1-phosphatidylinositol 4,5-bisphosphate phosphodiesterase beta-3 (Homo sapiens), Q01970; in the data active means inhibition above about 11%;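 further: 0% = median of compound wells on plate and 100% = full blocker control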
Target sequence (Q01970 whole entry, looked up): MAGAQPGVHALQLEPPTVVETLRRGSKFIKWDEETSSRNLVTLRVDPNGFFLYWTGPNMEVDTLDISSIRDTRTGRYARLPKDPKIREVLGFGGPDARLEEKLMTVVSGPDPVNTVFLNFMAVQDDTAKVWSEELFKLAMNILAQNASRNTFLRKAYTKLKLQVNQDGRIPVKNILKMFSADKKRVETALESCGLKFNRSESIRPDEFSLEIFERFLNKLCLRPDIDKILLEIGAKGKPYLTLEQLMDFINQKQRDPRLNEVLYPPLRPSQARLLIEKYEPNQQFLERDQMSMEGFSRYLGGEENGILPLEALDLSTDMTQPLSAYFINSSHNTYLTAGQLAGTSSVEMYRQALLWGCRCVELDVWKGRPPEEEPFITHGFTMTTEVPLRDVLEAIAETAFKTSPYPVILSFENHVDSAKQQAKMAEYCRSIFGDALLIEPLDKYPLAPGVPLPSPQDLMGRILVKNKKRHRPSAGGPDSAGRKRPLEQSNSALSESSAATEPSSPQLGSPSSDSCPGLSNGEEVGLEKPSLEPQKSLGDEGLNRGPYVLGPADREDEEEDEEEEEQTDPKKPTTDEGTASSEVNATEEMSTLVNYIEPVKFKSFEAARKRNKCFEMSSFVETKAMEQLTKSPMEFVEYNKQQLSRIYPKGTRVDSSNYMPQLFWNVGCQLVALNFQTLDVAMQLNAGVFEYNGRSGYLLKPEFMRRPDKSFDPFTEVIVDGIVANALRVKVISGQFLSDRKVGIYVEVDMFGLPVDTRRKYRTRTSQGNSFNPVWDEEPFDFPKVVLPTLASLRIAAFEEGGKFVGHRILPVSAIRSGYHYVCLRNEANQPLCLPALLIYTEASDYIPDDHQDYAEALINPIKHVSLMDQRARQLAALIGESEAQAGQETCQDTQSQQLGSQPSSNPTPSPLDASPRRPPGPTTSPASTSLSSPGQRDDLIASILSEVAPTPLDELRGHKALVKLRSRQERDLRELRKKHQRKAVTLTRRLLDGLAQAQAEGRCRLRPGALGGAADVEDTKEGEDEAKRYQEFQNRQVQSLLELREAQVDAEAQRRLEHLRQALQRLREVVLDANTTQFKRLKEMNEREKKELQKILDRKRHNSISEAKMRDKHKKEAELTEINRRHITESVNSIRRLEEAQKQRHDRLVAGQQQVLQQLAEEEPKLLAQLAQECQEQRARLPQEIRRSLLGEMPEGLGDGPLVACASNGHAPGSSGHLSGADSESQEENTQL
PvdQ inh = P. aeruginosa PvdQ acylase inhibitors, primary screen, biochemical, fluorescence, plate reader and imaging, single point; AID 488965, 2010; purified PvdQ acylase; inhibition, % at 10 µM; PvdQ acylase [Pseudomonas aeruginosa LESB58]; 340,000 compounds, 0.063% hits; in the data active means inhibition above about 30%, passing the limit was not always enough;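 further: 0% = vehicle neutral wells and 100% = reference inhibitor wells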
VIM-2 inhibitor = VIM-2 metallo-beta-lactamase inhibitors, primary screen, biochemical, epi-absorbance readout, Pseudomonas aeruginosa enzyme | purified VIM-2, nitrocefin hydrolysis, epi-absorbance fluorescence | inhibition, % at 5.6 µM | 290,000 compounds, 0.89% hits;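 active means inhibition above the mean of all tested compounds plus 3 SD, cutoff set per screening run, cut at about 7.5% in these data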;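 further: red hydrolysis product quenches plate fluorescence so inhibitors raise well fluorescence; 0% = enzyme with DMSO and 100% = DMSO without enzyme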
* hit, by the source's call; i = inactive; x = no result shown; ! = not confirmed by another sample.

SMILES	PLCg1 inh	IMP-1 inhibitor	PLCb3 inh	PvdQ inh	VIM-2 inhibitor
O=C(c1ccccc1)c1ccc(O)cc1O	-33	12*	-60	1	7
CCOC(=O)c1cnc(-n2nc(C)cc2C)nc1NCCc1ccccc1	-2	-4	-5	-4	9.6*
Cc1ccc(NC(=O)[C@H]2CC(=O)O[C@@H]2c2ccccc2)cc1C	5	x	-5	x	x
COc1ccc(/C=N/NC(=O)c2cc[n+]([O-])cc2)cc1OC	x	-2	x	-13	-2
Nc1c(C(=O)Nc2cccc(F)c2)nnn1-c1ccc2c(c1)OCCO2	5	18*	-5	-8	4
C=CCN(C)CC#Cc1ccc(OC)cc1	1	x	-2	x	x
C(=C\c1ccccc1)/CN1CCN(C(c2ccccc2)c2nnnn2Cc2ccccc2)CC1 (centres undefined)	5	x	0	x	x
O=C(OCc1cn(Cc2cccc(C(F)(F)F)c2)nn1)N1CCOCC1	1	x	-1	x	x
CCCOc1ccccc1C(=O)N(Cc1cccs1)C1CCS(=O)(=O)C1 (centres undefined)	3	-2	12*	-2	-3
O=C(NCC(c1ccco1)N1CCN(c2ccccc2F)CC1)C(=O)NC1CCCCC1 (centres undefined)	9.5*	x	2	2	x
CC(=O)c1cc(-c2ccc3nonc3c2)c(=O)n2c1CCC2	-88	x	-128	x	x
COc1cccc2sc3ccc(NCCC4CCCN4C)cc3c(=O)c12 (centres undefined)	-85	-1	-119	-8	8.4*
CCn1c(SCC(=O)Nc2cccc3ccccc23)nnc1-c1cccs1	2	x	-8	x	x
O=C(COC(=O)CCN1C(=O)/C(=C\C=C\c2ccccc2)SC1=S)Nc1ccc(Br)cc1	-3	5.5*	-3	5	-3
O=C(O)C/C(=C\c1cc2c(cc1Br)OCO2)c1nc2ccccc2s1	-10	-4	-23	9	8.8*
O=C(CC(c1ccccc1)c1ccccc1)Nc1ccc(Cl)cn1	9.6*	-2	3	-3	-1
Cc1ccccc1NC(=O)c1ccc2nccnc2c1	0	-3	-6	0	-2
COc1ccc(NC(=O)/C(C#N)=C\c2ccc(-c3cccc(C(=O)O)c3C)o2)cc1	0	-1	-4	-6	0
CCn1c(=O)c2cc(C(=O)NCCCOC)sc2c2ccccc21	-19	-2	-30	-3	9.0*
O=C(CCN1C(=O)/C(=C\C=C\c2ccccc2)SC1=S)Nc1cccc(C(=O)O)c1	-1	4	-10	-3	-1
O=c1c2ccccc2nc(-c2ccc([N+](=O)[O-])cc2)n1O	2	-2	1	-11	-3
CCCCOCCCNC(=O)C[C@H]1C(=O)N(Cc2ccc(OC)cc2)C2=CCCC[C@@]21C(=O)OCC	2	x	2	x	x
CC1=NN(c2ccccc2)C(=O)/C1=C/c1ccc(-c2ccc(C)c(C(=O)O)c2)o1	-1	x	-8	-11	x
COc1ccc(C(C(=O)N(C)C2CCCC2)N(Cc2ccc(F)cc2)C(=O)c2csc(N3CCOCC3)n2)cc1OC (centres undefined)	0	x	-1	x	x
c1ccc2c(N3CCCCC3)nc(N3CCCC3)nc2c1	-7	-3	-10	-13	11*
SMILES	PLCg1 inh	IMP-1 inhibitor	PLCb3 inh	PvdQ inh	VIM-2 inhibitor
O=S(=O)(CC1NCCc2ccccc21)NCCc1ccccc1 (centres undefined)	1	x	0	x	x
CN(C)c1ccc(/C=C/C(=O)c2ccccc2O)cc1	-5	6.0*	-6	-10	0
CNC(=O)c1c(NC(=O)c2cccc(C)c2)sc2c1CCC2	-135	4.7*	-153	-7	2
Cn1c(-c2ccc3c(c2)OCO3)c(C(=O)O)c(=O)c2ccccc21	-176	-1	-199	-11	11*
CCCNC(=O)C(Cc1ccc(OC)cc1)NC(=O)c1ccc(C#N)cc1 (centres undefined)	0	x	1	9	x
CC1(C)CC2CC(C)(CN2C(=O)COC(=O)c2ccccc2C(F)(F)F)C1 (centres undefined)	12*	x	-5	-13	x
Cc1ccc(-c2ccc(/C=N/N3C(=O)C4C5C=CC(C6CC56)C4C3=O)o2)c([N+](=O)[O-])c1 (centres undefined)	-2	-3	-1	-4	-1
CCCc1cc(=O)oc2cc(OCC(=O)NCCCn3ccnc3)ccc12	-5	-1	-12	-26	9.0*
Cc1cccc(N2CCN(C(=O)CCCn3c(=O)c4cccn4c4cccnc43)CC2)c1C	0	-3	-9	-6	-2
Nc1c(C(=O)c2ccccc2)sc2nsc(SCCN3CCCC3)c12	-41	2	-59	-7	8.3*
O=C(C1CCN(c2ncnc3c2sc2cccc(F)c23)CC1)N1CCOCC1	-49	-2	-63	-4	11*
Cc1nc2ccccc2c2oc(C(=O)NC3CC3)cc12	3	0	3	-5	8.4*
CCOc1cc(/C=N/N=C2/NC(=O)C(CC(=O)O)S2)ccc1OCc1ccc(Cl)cc1 (centres undefined)	4	-2	-3	-2	-1
O=C(NC1CC1c1ccccc1)N1CCC(c2nc3ccc(Cl)cc3[nH]2)CC1 (centres undefined)	1	x	-2	x	x
CCCN(CCC)c1nc2ccccc2n2c(C)nnc12	-15	-2	-22	3	0
COc1ccc(CCNC(=O)c2cc3c(=O)n4ccccc4nc3n(CCN3CCOCC3)c2=N)cc1	-94	-2	-143	-8	3
O=C(COc1cc2oc(=O)c3c(c2cc1Cl)CCC3)Nc1ccccn1	-4	-1	-5	-2	6
CNc1nc(N)c([N+](=O)[O-])c(Nc2cccc(OC)c2)n1	3	x	5	x	x
Cc1ccc(/C=C2\Oc3c(ccc(O)c3CN3CCN(C)CC3)C2=O)cc1	i	1	i	-8	9.5*
COc1ccc(S[C@]2(C(=O)N3CCCC3)CC(=O)N(S(=O)(=O)c3ccc(F)cc3)[C@@H]2c2ccc(OC)cc2)cc1	2	x	3	x	x
COc1cccc(Nc2nc(-c3sc(NC(=O)CC(C)C)nc3C)cs2)c1	-16	5.9*	-22	-10	-4
O=C(CCc1ccccc1)N[C@H]1[C@H](OC(=O)c2ccco2)CCC[C@]12C(=O)N(Cc1ccccc1)c1ccccc12	-1	x	-2	x	x
COc1ccc(N2CCN(CCCNC(=O)Cn3c(=O)c4cccn4c4cccnc43)CC2)c(OC)c1	3	x	3	x	x
O=C(O)c1ccc(S(=O)(=O)c2ccc3c(c2)C(=O)N(NC(=O)c2ccccc2)C3=O)cc1	-4	5.1*	-4	-8	-2
CCCc1cc(=O)oc2cc(OCC(=O)NCc3cccs3)ccc12	-19	-4	-19	-16	-2
